From ChEMBL document CHEMBL1126179, “Synthesis and anti-HIV activity of isonucleosides” (J Med Chem, 1992)

What was measured:
[1] = In vitro effective dose which provides 50% protection of ATH-8 cells against the cytopathic effect of HIV; type: functional; details: Homo sapiens, read-out: ED50 (the source's name)
Method in brief: (§1)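 ATH-8 cells infected with HIV-1 (HTLV-III_B strain) and read as the dose giving 50% protection against viral cytopathic effect. Reported as a range from ≥3 experiments, each including a standard such as AZT.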

[2] = In vitro cytotoxicity against uninfected ATH-8 (human T-cell) cell line.; type: functional; details: read-out: CD50 (the source's name)
Method in brief: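 Uninfected ATH-8 cells; the value is the dose that reduces viability by 50%. Concentrations tested up to […].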

[3] = In vitro effective dose which provides 50% protection of ATH-8 cells against the cytopathic effect of HIV; range 5-10 uM; type: functional; details: Homo sapiens, read-out: ED50 (the source's name)
[4] = test system: Human immunodeficiency virus 1; experiment: Concentration required to inhibit HIV replication by 50%; type: functional, organism-based
Method in brief: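 Human PBM from a normal donor, isolated by Ficoll-Hypaque and stimulated with PHA (5 μg/mL) for 24 h in RPMI 1640/15% FBS/IL-2. Cells plated at 5 × 10⁵ per well and infected with 20 TCID₅₀ of AZT-resistant patient isolate HIV-1 ERS 205pre, with drug added. Incubated at 37 °C for 7 days; half the medium and drug replaced on day 4. Day-7 supernatant p24 gag measured by radioimmunoassay.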

[5] = In vitro effective dose which provides 50% protection of ATH-8 cells against the cytopathic effect of HIV; range 10-50 uM; type: functional; details: Homo sapiens, read-out: ED50 (the source's name); method in brief: as §1
[6] = In vitro effective dose which provides 50% protection of ATH-8 cells against the cytopathic effect of HIV; Range 5-10 uM; type: functional; details: Homo sapiens, read-out: ED50 (the source's name)
[7] = In vitro effective dose which provides 50% protection of ATH-8 cells against the cytopathic effect of HIV; range 5-15 uM; type: functional; details: Homo sapiens, read-out: ED50 (the source's name); method in brief: as §1

Row | EC50 [1] | IC50 [4] | SMILES | CC50 [2] | also measured
1 | > 100 µM |  | OC[C@H]1C[C@@H](n2cnc3c(O)ncnc32)CO1 | > 100 µM | 
2 |  |  | Nc1ncnc2c1ncn2[C@H]1CC[C@@H](CO)O1 | > 200 µM | EC50 [3]: 5 µM
3 |  | 1.28 µM | O=c1[nH]cnc2c1ncn2[C@H]1CC[C@@H](CO)O1 [DIDANOSINE] |  | 
4 |  | 17.5 µM | Nc1nc(O)c2ncn([C@H]3CO[C@@H](CO)C3)c2n1 | > 500 µM | EC50 [5]: 10 µM
5 |  |  | Nc1nc(O)c2ncn([C@H]3CC[C@@H](CO)O3)c2n1 | > 200 µM | EC50 [6]: 5 µM
6 | > 100 µM |  | Cc1cn([C@H]2CO[C@@H](CO)C2)c(=O)[nH]c1=O | > 100 µM | 
7 | > 100 µM |  | Nc1ccn([C@H]2CO[C@@H](CO)C2)c(=O)n1 | > 100 µM | 
8 |  | 8.2 µM | Nc1ncnc2c1ncn2[C@H]1CO[C@@H](CO)C1 | > 100 µM | EC50 [7]: 5 µM
